# Measurements published in PubChem BioAssay AID623885 (Vanderbilt Specialized Chemistry Center, 2012).
# Several values for one entry are separate records, joined by “and”; a condition that tells them apart may be missing. Identical values can stand only once. Activity calls are given as the source filed them.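 The calls were made as follows: active = mean half-maximal effective concentration under 30 µM; inactive = the rest.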
# Target: Metabotropic glutamate receptor 3 (Rattus norvegicus) (UniProt P31422)
# Sequence (P31422 whole entry, looked up): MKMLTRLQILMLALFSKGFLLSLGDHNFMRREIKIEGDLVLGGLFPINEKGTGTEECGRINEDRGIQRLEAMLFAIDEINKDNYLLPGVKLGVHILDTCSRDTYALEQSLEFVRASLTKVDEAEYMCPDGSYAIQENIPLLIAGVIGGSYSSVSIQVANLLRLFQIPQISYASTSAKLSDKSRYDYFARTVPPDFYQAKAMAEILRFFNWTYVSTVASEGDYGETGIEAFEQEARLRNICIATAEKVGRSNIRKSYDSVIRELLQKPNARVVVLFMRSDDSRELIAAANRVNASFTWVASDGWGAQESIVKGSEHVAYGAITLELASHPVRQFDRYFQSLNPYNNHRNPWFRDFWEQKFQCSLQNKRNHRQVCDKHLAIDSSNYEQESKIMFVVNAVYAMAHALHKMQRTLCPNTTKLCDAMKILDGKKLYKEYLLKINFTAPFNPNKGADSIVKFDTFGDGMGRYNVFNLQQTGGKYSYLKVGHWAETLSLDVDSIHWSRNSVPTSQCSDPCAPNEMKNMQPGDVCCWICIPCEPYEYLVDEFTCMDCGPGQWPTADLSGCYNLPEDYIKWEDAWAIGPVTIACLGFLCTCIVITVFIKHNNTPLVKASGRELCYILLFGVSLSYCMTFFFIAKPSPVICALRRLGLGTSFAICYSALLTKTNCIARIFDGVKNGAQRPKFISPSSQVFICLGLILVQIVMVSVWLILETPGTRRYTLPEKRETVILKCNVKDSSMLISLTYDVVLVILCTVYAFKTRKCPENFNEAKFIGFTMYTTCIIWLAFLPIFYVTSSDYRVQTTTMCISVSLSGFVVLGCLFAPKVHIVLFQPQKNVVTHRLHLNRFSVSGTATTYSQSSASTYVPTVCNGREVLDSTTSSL
# Assay: inhibition of glutamate response at mGlu3 – thallium flux, HEK/GIRK cells, rat, dose response (AID 623885)
# Details: HEK293 GIRK rat mGlu3, thallium flux fluorescence
# Procedure, shortened: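 Test system – HEK cells stably co-expressing GIRK channels, M4 muscarinic receptor, rat mGlu3 · Compound – 10 points, 1:3 serial dilution · Times – dye loading 1 h room temperature, compounds ~2.5 min · Measured by – thallium influx through GIRK, FluoZin-2 AM fluorescence · Read-out – baseline-normalized fluorescence slope 5–15 s post thallium/agonist, four-parameter logistic fit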
row,SMILES,IC50
1,COc1ccc(C#Cc2ccc(C(=O)N3CCC[C@H](CO)C3)cc2)cc1,3.46 µM
2,COc1ccc(C#Cc2ccc(C(=O)N3CCCC(CO)C3)cc2)cc1 (configuration not stated),2.46 µM
3,COc1ccc(C#Cc2ccc(C(=O)N3CCC[C@@H](CO)C3)cc2)cc1,1.48 µM

# Same assay, conditions: HEK293 GIRK rat mGlu3, thallium flux fluorescence; at 30 µM (top of the series)
row,SMILES,percent of glutamate max response
1,O=C(c1ccc(C#Cc2ccc(Cl)cc2)cc1)N1CCC(O)CC1,51.6
2,CC(C)(C)C#Cc1ccc(C(=O)N2CCC(O)CC2)cc1,inactive
3,CCOC1CCN(C(=O)c2ccc(C#Cc3ccc(OC)cc3)cc2)CC1,inactive
4,COc1cccc(C#Cc2ccc(C(=O)N3CCC(O)CC3)cc2)c1,inactive
5,COc1ccc(C#Cc2ccc(C(=O)N3CCN(C(C)C)CC3)cc2)cc1,1.26
6,O=C(c1ccc(C#CC2(O)CCCC2)cc1)N1CCC(O)CC1,inactive
7,COc1ccc(C#Cc2ccc(C(=O)N3CCC[C@@H](C(=O)O)C3)cc2)cc1,19.5
8,O=C(c1ccc(C#CCOc2ccccc2)cc1)N1CCC(O)CC1,37.7
9,COCC(C)NC(=O)c1ccc(C#Cc2ccc(OC)cc2)cc1 (configuration not stated),inactive
10,COc1ccc(C#Cc2ccc(C(=O)N3CCC3)cc2)cc1,31.5
11,COc1ccc(C#Cc2ccc(C(=O)NC(C)(C)C)cc2)cc1,inactive
12,COc1ccc(C#Cc2ccc(C(=O)NCc3ccc(C(C)(C)C)cc3)cc2)cc1,inactive
13,COc1ccccc1C#Cc1ccc(C(=O)N2CCC(O)CC2)cc1,inactive
14,COc1ccc(C#Cc2ccc(C(=O)NCCC(C)(C)C)cc2)cc1,inactive
15,N#Cc1ccc(C#Cc2ccc(C(=O)N3CCC(O)CC3)cc2)cc1,17.5
16,COc1ccc(C#Cc2ccc(C(=O)N[C@H](C)C3CC3)cc2)cc1,69
17,O=C(c1ccc(C#CC2(O)CCCCC2)cc1)N1CCC(O)CC1,inactive
18,CCC(C)(O)C#Cc1ccc(C(=O)N2CCC(O)CC2)cc1 (configuration not stated),inactive
19,COc1ccc(C#Cc2ccc(C(=O)N3CCCC(O)C3)cc2)cc1 (configuration not stated),-1.25
20,CC(O)(C#Cc1ccc(C(=O)N2CCC(O)CC2)cc1)c1cccc(F)c1 (configuration not stated),inactive
21,O=C(CN1CCc2cc(C#Cc3ccccc3)ccc2C1=O)NCCN1CCCCC1,3.68
22,N#CCCCC#Cc1ccc(C(=O)N2CCC(O)CC2)cc1,inactive
23,COc1ccc(C#Cc2ccc(C(=O)N3C[C@H]4C[C@@H]3CN4C(=O)OC(C)(C)C)cc2)cc1,inactive
24,O=C(c1ccc(I)cc1)N1CCC(O)CC1,inactive

row,SMILES,percent of glutamate max response
1,COc1ccc(C#Cc2ccc(C(=O)Nc3ccc(F)cn3)cc2)cc1,63.9
2,CC(C)(C)c1ccc(C#Cc2ccc(C(=O)N3CCC(O)CC3)cc2)cc1,inactive
3,CC(=O)OCC#Cc1ccc(C(=O)N2CCC(O)CC2)cc1,inactive
4,COc1ccc(C#Cc2ccc(C(=O)N3CCCCC3CO)cc2)cc1 (configuration not stated),55.9
5,COc1ccc(C#Cc2ccc(C(=O)N3CC(O)C3)cc2)cc1,76.2
6,Cn1ccnc1C#Cc1ccc(C(=O)N2CCC(O)CC2)cc1,inactive
7,CC(C)(O)C#Cc1ccc(C(=O)N2CCC(O)CC2)cc1,inactive
8,CCCCN(CCO)C(=O)c1ccc(C#Cc2ccc(OC)cc2)cc1,8.56
9,COc1ccc(C#Cc2ccc(C(=O)N3CCC(C#N)(c4ccccc4)CC3)cc2)cc1,inactive
10,COc1ccc(C#Cc2ccc(C(=O)NCCCO)cc2)cc1,inactive
11,Cc1ccccc1C#Cc1ccc(C(=O)N2CCC(O)CC2)cc1,10.8
12,O=C(c1ccc(C#CC2CC2)cc1)N1CCC(O)CC1,inactive
13,CC(C)CCC#Cc1ccc(C(=O)N2CCC(O)CC2)cc1,24.7
14,COc1ccc(C#Cc2ccccc2C(=O)N2CCC(O)CC2)cc1,inactive
15,COc1ccc(C#Cc2ccc(C(=O)NC(C)C)cc2)cc1,inactive
16,O=C(c1ccc(C#Cc2c(C(F)(F)F)cccc2C(F)(F)F)cc1)N1CCC(O)CC1,54.9
17,O=C(c1ccc(C#CC2CCCCC2)cc1)N1CCC(O)CC1,37
18,O=C(c1ccc(C#CCCCCCl)cc1)N1CCC(O)CC1,47.8
19,CC(C)CC#Cc1ccc(C(=O)N2CCC(O)CC2)cc1,inactive
20,O=C(c1ccc(C#CCc2ccsc2)cc1)N1CCC(O)CC1,16.1
21,CCCC(O)C#Cc1ccc(C(=O)N2CCC(O)CC2)cc1 (configuration not stated),inactive
22,O=C(c1ccc(C#Cc2cccc3ccccc23)cc1)N1CCC(O)CC1,32.7
23,O=C(c1ccc(C#Cc2ccc(C(F)(F)F)cc2)cc1)N1CCC(O)CC1,54.2
24,CN(C)c1ccc(C#Cc2ccc(C(=O)N3CCC(O)CC3)cc2)cc1,inactive

row,SMILES,percent of glutamate max response
1,COc1ccc(C#Cc2ccc(C(=O)NC3CCC(C)CC3)cc2)cc1 (configuration not stated),inactive
2,COc1ccc(C#Cc2ccc(C(=O)N3CCOCC3)cc2)cc1,65.1
3,Cc1ccc(C#Cc2ccc(C(=O)N3CCC(O)CC3)cc2)cc1,33.9
4,O=C(c1ccc(C#CC2=CCCCC2)cc1)N1CCC(O)CC1,46.1
5,COc1ccc(C#Cc2ccc(C(=O)NCCC(C)(C)O)cc2)cc1,114
6,O=C(c1ccc(C#CCC2CCCC2)cc1)N1CCC(O)CC1,34
7,COc1ccc(C#Cc2ccc(C(=O)N[C@H]3CCCCNC3=O)cc2)cc1,inactive
8,COc1ccc(C#Cc2cccc(C(=O)N3CCC(O)CC3)c2)cc1,13.9
9,COc1ccc(C#Cc2ccc(C(=O)N3CCC(C)(O)CC3)cc2)cc1,5.42
10,COc1ccc(C#Cc2ccc(C(=O)NCC(C)O)cc2)cc1 (configuration not stated),inactive
11,COc1ccc(C#Cc2ccc(C(=O)N(CCO)c3ccccc3)cc2)cc1,inactive
12,COc1ccc(C#Cc2ccc(C(=O)NCCO)cc2)cc1,inactive
13,O=C(c1ccc(C#Cc2ccccc2F)cc1)N1CCC(O)CC1,22.4
14,O=Cc1ccc(C#Cc2ccc(C(=O)N3CCC(O)CC3)cc2)cc1,21.8
15,O=C(c1ccc(C#Cc2ccncc2)cc1)N1CCC(O)CC1,inactive
16,O=C(c1ccc(C#CC2CCCC2)cc1)N1CCC(O)CC1,inactive
17,O=Cc1ccccc1C#Cc1ccc(C(=O)N2CCC(O)CC2)cc1,43.7
18,COc1ccc(C#Cc2ccc(C(=O)N3CCC(O)(c4ccc(Cl)c(C(F)(F)F)c4)CC3)cc2)cc1,117
19,COc1ccc(C#Cc2ccc(C(=O)N3CCCC3)cc2)cc1,35.3
20,O=C(c1ccc(C#Cc2ccccn2)cc1)N1CCC(O)CC1,inactive
21,COc1ccc(C#Cc2ccc(C(=O)N3CCC[C@@H](CO)C3)cc2)cc1,-0.47
22,COc1ccc(C#Cc2ccc(C(=O)N[C@H](C)C3CCCCC3)cc2)cc1,inactive
23,COc1ccc(C#Cc2ccc(C(=O)N3CCC(OC)CC3)cc2)cc1,inactive
24,O=C(c1ccc(C#Cc2ccc(-c3ccccc3)cc2)cc1)N1CCC(O)CC1,inactive

row,SMILES,percent of glutamate max response
1,O=C(c1ccc(C#Cc2ccccc2)cc1)N1CCC(O)CC1,11.6
2,O=C(c1ccc(C#CCC2CCCCC2)cc1)N1CCC(O)CC1,4.33
3,CCCC1(O)CCN(C(=O)c2ccc(C#Cc3ccc(OC)cc3)cc2)CC1,inactive
4,O=C(CN1CCc2cc(C#Cc3ccccc3)ccc2C1=O)N1CCC2CCCCC2C1 (configuration not stated),26.5 and 64.7
5,O=C(c1ccc(C#CCCCN2C(=O)c3ccccc3C2=O)cc1)N1CCC(O)CC1,inactive
6,O=C(c1ccc(C#CCN2N=NCc3ccccc32)cc1)N1CCC(O)CC1,inactive
7,COc1ccc(C#Cc2ccc(C(=O)N3CCN(c4ccccc4)CC3)cc2)cc1,inactive
8,COc1ccc(C#Cc2ccc(C(=O)NCCC3=CCCCC3)cc2)cc1,inactive
9,COc1ccc(C#Cc2ccc(C(=O)NC(C)(C)CO)cc2)cc1,162
10,COc1ccc(C#Cc2ccc(C(=O)N3CCC(O)CC3)cc2)cc1,7.43
11,COc1ccc(C#Cc2ccc(C(=O)N3CCN(c4ccccc4OC)CC3)cc2)cc1,inactive
12,COc1ccc(C#Cc2ccc(C(=O)N3CCC(CO)C3)cc2)cc1 (configuration not stated),14.7
13,COc1ccc(C#Cc2ccc(C(=O)N3CCC(C(C)=O)(c4ccccc4)CC3)cc2)cc1,inactive
14,O=C(c1ccc(C#CCc2ccccc2)cc1)N1CCC(O)CC1,42.2
15,CCN(CC)CC#Cc1ccc(C(=O)N2CCC(O)CC2)cc1,inactive
16,CC(C)(C)OC(=O)N1CCC(NC(=O)CN2CCc3cc(C#Cc4ccccc4)ccc3C2=O)CC1,33.8
17,COc1ccc(C#Cc2ccc(C(=O)N3CCC4CCCCC4C3)cc2)cc1 (configuration not stated),inactive
18,COc1ccc(C#Cc2ccc(C(=O)N3CCC[C@H](C(=O)O)C3)cc2)cc1,0.55
19,CCC1(O)CCN(C(=O)c2ccc(C#Cc3ccc(OC)cc3)cc2)CC1,46.4
20,O=C(c1ccc(C#CCN2C(=O)c3ccccc3C2=O)cc1)N1CCC(O)CC1,inactive
21,CC(O)CC#Cc1ccc(C(=O)N2CCC(O)CC2)cc1 (configuration not stated),inactive
22,CCN1CCC[C@H]1CNC(=O)c1ccc(C#Cc2ccc(OC)cc2)cc1,5.77
